Data on 1 molecule can be found in ChEMBL document CHEMBL3351225, “Design, synthesis, and structure-activity and structure-pharmacokinetic relationship studies of novel [6,6,5] tricyclic fused oxazolidinones leading to the discovery of a potent, selective, and orally bioavailable FXa inhibitor” (J Med Chem, 2014).

Data set [1] concerns the target Coagulation factor X (Homo sapiens, UniProt P00742). Kind of data set: Inhibition of human factor 10a using N-Z-D-Arg-Gly-Arg-pNA, S-2765 chromogenic substrate.
For data set [2], the target named is T1, Coagulation factor VII (Homo sapiens, UniProt P08709).
T1 sequence (P08709 whole entry): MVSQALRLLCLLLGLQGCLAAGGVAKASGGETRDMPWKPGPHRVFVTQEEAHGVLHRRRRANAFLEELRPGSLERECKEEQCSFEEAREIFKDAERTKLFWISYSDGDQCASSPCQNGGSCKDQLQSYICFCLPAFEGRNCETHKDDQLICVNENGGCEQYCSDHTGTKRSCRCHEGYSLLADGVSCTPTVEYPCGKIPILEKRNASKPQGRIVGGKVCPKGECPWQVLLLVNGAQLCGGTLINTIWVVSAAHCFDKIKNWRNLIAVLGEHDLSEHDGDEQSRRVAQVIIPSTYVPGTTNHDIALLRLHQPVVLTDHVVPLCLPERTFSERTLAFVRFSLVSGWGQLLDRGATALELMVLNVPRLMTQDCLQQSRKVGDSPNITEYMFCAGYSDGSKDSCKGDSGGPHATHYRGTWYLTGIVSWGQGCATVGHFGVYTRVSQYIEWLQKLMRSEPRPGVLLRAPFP
Kind of data set: Inhibition of human factor 7a using S-2366 chromogenic substrate. An outline of the steps: (§1)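 Human enzyme and inhibitor were premixed and preincubated, then the chromogenic substrate was added. Substrate levels: 300 μM S-2765 (FXa, trypsin); 200 μM S-2366 (FIIa); 2 mM S-2366 (FVIIa, FXIa). pNA release was monitored continuously at 405 nm for 20 min at 37 °C. IC50 was obtained by nonlinear regression.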

Data set [3] deals with Trypsin (Homo sapiens, UniProt P07477+P07478+P35030). The data set can be described thus: Inhibition of human trypsin using N-Z-D-Arg-Gly-Arg-pNA, S-2765 chromogenic substrate. It is filed as protein assay. An outline of the steps: as §1
Data set [4] relates to Plasma. Kind of data set: Anticoagulant activity in citrated rabbit plasma assessed as drug concentration required to double plasma clotting time preincubated for 10 mins at 37 degC by coagulometry. Type of data set: functional, Oryctolagus cuniculus. The method in brief: (§2)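 Test compound or DMSO added to citrated rabbit plasma (3.8% sodium citrate, 10:90 v/v) and preincubated 10 min at 37 °C. PT and aPTT clotting times measured on a coagulometer with commercial kits. Activity expressed as the concentration needed to double plasma clotting time (CT2, μM).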

For data set [5], the system named is Plasma. Kind of data set: Anticoagulant activity in citrated rabbit plasma assessed as activated partial thromboplastin time preincubated for 10 mins at 37 degC by coagulometry. Type of data set: functional, Oryctolagus cuniculus. The method in brief: as §2
A short description of data set [6]: Oral bioavailability in Sprague-Dawley rat at 10 mg/kg. It is filed as ADME, organism-based. To be noted: in vivo. An outline of the steps:
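Male Sprague-Dawley rats, 200−220 g, four per group. Vehicle was 5% DMSO + 5% Tween-80 in 90% saline. The reference drug was given in 10% DMSO + 10% Tween-80 + 80% PEG400 (40% solution in saline). Serial retrobulbar vein samples were quantified by LC-MS. Parameters came from noncompartmental analysis of mean plasma concentrations.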

Data set [7] in a line: Cmax in Beagle dog at 1 mg/kg, po. It is filed as ADME, organism-based, Canis lupus familiaris. The note with it: in vivo. Also noted: dose 1 mg/kg, route oral. An outline of the steps: (§3)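 Male dogs, three per group. Dosed orally at 1 mg/kg or by intravenous infusion at 0.5 mg/kg. Vehicle was 5% DMSO + 5% Tween-80 in 90% saline, or 10% DMSO + 10% Tween-80 + 80% PEG400 for the reference drug. Foreleg blood samples were quantified by LC-MS. Parameters came from noncompartmental analysis of mean plasma concentrations.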

Data set [8] is described as follows: Tmax in Beagle dog at 1 mg/kg, po. Type of data set: ADME, organism-based, Canis lupus familiaris. On the set-up: dose 1 mg/kg, route oral. The note with it: in vivo. The method in brief: as §3
Data set [9] in a line: Elimination half life in Beagle dog at 1 mg/kg, po. It is filed as ADME, organism-based, Canis lupus familiaris. On the set-up: dose 1 mg/kg, route oral. To be noted: in vivo. The method in brief: as §3
A short description of data set [10]: AUC (0 to infinity) in Beagle dog at 1 mg/kg, po. It is filed as ADME, organism-based, Canis lupus familiaris. Also noted: time infinity, dose 1 mg/kg, route oral. To be noted: plasma. The method in brief:
as §3

A short description of data set [11]: AUC (0 to infinity) in Beagle dog at 0.5 mg/kg, iv. It is filed as ADME, organism-based, Canis lupus familiaris. Also noted: time infinity, dose 0.5 mg/kg, route intravenous. To be noted: plasma. The method in brief:
as §3

A short description of data set [12]: Volume of distribution at steady state in Beagle dog at 0.5 mg/kg, iv. Type of data set: ADME, organism-based, Canis lupus familiaris. On the set-up: dose 0.5 mg/kg, route intravenous. To be noted: in vivo, read-out: Vdss. The method in brief: as §3
Data set [13] can be described thus: Oral bioavailability in Beagle dog at 1 mg/kg. To be noted: in vivo. It is filed as ADME, organism-based, Canis lupus familiaris. An outline of the steps: as §3
Data set [14] deals with Rattus norvegicus. Kind of data set: Induction of tail bleeding in rat assessed as prolongation of bleeding time dosed orally 60 mins before surgery. To be noted: in vivo, po, 1 h. Type of data set: organism-based. The method in brief:
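Anesthetized rats were dosed orally with compound suspended in 0.5% CMC-Na, or vehicle, 60 min before the tail was transected 4 mm from the tip. The tail was immersed vertically in saline at 37 °C. Bleeding time was taken as the point when flow ceased for >30 s, with a 30 min maximum.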

For data set [15], the target named is T2, Cytochrome P450 2C8 (Homo sapiens, UniProt P10632).
T2 sequence (P10632 whole entry): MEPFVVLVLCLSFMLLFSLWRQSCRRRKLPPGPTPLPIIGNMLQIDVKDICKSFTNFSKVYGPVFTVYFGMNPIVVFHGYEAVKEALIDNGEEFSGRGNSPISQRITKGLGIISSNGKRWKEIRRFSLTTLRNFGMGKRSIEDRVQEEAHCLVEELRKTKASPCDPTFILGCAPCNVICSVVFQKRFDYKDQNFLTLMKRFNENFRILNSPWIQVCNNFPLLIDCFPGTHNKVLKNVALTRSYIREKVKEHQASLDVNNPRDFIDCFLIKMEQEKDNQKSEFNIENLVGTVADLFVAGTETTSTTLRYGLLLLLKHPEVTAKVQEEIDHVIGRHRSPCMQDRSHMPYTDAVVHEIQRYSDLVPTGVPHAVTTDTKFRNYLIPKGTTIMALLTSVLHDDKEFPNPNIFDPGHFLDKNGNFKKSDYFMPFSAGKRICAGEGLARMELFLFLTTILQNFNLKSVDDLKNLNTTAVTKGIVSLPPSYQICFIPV
The data set can be described thus: Inhibition of CYP2C8 (unknown origin). Type of data set: ADME.

In data set [16] the target is Cytochrome P450 2C19 (Homo sapiens, UniProt P33261). The data set can be described thus: Inhibition of CYP2C19 (unknown origin). It is filed as ADME.
Cytochrome P450 2C19, sequence (P33261 whole entry): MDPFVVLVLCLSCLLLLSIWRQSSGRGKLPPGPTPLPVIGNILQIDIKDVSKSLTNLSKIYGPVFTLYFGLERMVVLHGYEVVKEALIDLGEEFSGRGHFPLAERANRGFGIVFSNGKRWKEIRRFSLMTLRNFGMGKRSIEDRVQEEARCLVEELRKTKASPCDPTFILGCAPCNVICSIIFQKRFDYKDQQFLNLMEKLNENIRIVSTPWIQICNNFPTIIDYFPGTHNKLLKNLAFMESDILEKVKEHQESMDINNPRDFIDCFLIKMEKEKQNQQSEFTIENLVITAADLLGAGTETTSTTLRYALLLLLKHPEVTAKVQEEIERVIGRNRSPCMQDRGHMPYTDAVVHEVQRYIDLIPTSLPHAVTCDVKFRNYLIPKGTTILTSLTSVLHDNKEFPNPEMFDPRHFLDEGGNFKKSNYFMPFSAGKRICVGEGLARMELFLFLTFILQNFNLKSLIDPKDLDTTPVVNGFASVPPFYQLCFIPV
In data set [17] the target is Cytochrome P450 2D6 (Homo sapiens, UniProt P10635). Kind of data set: Inhibition of CYP2D6 (unknown origin). It is filed as ADME.
Cytochrome P450 2D6, sequence (P10635 whole entry): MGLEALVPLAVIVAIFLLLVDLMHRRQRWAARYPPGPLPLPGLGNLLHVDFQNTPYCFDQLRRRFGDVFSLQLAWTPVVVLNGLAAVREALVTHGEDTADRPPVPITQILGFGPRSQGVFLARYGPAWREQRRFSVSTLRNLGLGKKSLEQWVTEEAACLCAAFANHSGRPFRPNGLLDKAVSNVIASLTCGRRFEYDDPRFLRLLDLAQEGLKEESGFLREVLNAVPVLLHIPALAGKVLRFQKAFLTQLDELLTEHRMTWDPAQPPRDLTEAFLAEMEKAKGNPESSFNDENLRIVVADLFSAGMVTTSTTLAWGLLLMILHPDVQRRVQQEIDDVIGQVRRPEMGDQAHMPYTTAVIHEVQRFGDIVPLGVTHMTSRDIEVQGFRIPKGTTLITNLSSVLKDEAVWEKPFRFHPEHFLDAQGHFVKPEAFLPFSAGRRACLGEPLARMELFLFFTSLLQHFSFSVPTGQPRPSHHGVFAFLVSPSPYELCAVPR
The target of data set [18] is Cytochrome P450 3A4 (Homo sapiens, UniProt P08684). The data set can be described thus: Inhibition of CYP3A4 (unknown origin). Type of data set: ADME.
Cytochrome P450 3A4, sequence (P08684 whole entry): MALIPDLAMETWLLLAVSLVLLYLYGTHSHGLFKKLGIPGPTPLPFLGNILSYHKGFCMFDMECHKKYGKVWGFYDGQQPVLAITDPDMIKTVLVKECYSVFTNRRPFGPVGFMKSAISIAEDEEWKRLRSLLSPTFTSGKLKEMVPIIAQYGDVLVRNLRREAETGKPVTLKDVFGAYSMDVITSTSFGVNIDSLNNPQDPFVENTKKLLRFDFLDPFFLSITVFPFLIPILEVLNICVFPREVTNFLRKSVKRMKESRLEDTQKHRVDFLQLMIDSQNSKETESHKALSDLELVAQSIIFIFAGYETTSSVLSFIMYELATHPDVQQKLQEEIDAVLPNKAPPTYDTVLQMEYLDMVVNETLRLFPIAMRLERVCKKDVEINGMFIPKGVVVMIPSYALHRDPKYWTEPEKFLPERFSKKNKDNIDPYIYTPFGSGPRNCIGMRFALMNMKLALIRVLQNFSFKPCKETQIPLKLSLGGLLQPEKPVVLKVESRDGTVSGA
Data set [19] relates to Rattus norvegicus. The data set can be described thus: Toxicity in rat assessed as induction of body weight changes at 50 mg/kg, po dosed once daily for 2 weeks. It is filed as organism-based. On the set-up: dose 50 mg/kg, route oral. To be noted: in vivo, 336 h. An outline of the steps:
(§4)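 Subacute toxicity in rats: oral dosing once daily for 2 weeks at 50 mg/kg (medium) or 100 mg/kg (high). Behavior, body weight, food intake, organ coefficients and survival rate were monitored.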

The subject of data set [20] is Rattus norvegicus. Kind of data set: Toxicity in rat assessed as survival rate changes at 50 mg/kg, po dosed once daily for 2 weeks. Also noted: dose 50 mg/kg, route oral. It is filed as organism-based. The note with it: in vivo, 336 h. The method in brief: as §4
Data set [21] deals with Rattus norvegicus. Kind of data set: Toxicity in rat assessed as induction of behavioral changes at 100 mg/kg, po dosed once daily for 2 weeks. On the set-up: dose 100 mg/kg, route oral. Type of data set: organism-based. To be noted: in vivo, 336 h. The method in brief: as §4
The subject of data set [22] is Rattus norvegicus. The data set can be described thus: Toxicity in rat assessed as induction of body weight changes at 100 mg/kg, po dosed once daily for 2 weeks. It is filed as organism-based. Also noted: dose 100 mg/kg, route oral. The note with it: in vivo, 336 h. The method in brief: as §4
Data set [23] relates to Rattus norvegicus. Kind of data set: Toxicity in rat assessed as induction of food intake changes at 100 mg/kg, po dosed once daily for 2 weeks. Type of data set: organism-based. Also noted: dose 100 mg/kg, route oral. The note with it: in vivo, 336 h. An outline of the steps:
as §4

Data set [24] deals with Rattus norvegicus. The data set can be described thus: Toxicity in rat assessed as survival rate changes at 100 mg/kg, po dosed once daily for 2 weeks. It is filed as organism-based. To be noted: in vivo, 336 h. Also noted: dose 100 mg/kg, route oral. An outline of the steps: as §4

Coagulation factor X, sequence (P00742 41-179 limits assumed): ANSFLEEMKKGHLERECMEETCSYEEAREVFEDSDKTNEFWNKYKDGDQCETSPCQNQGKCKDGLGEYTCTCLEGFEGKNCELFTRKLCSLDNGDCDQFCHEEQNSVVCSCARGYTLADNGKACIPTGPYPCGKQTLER
Coagulation factor X, sequence (P00742 235-488 limits assumed): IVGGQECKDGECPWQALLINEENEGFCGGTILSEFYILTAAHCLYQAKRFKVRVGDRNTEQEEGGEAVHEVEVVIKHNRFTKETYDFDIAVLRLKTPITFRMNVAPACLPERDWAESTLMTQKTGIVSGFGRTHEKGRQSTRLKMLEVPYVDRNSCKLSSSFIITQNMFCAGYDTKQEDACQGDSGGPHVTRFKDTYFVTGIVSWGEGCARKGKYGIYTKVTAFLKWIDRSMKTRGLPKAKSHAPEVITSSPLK

As for `O=C(NC[C@@H]1OC(=O)N2c3ccc(N4CCOCC4=O)cc3OC[C@@H]12)c1ccc(Cl)s1`, the IC50 (usually the concentration that gives 50% inhibition) in data set [1] was 0.00341 µM; in data set [2], above 100 µM; in [3], above 100 µM; in data set [15] it was 99.7 µM; in [16], above 200 µM; in data set [17], above 200 µM. Also, the 50% inhibitory concentration (IC50) in data set [18] amounted to 85.1 µM. Besides, the Activity in [4] was 0.18 µM; in [14], “Dose-dependent effect”; in data set [19] it was “Non-toxic”; in [20], “Non-toxic”; in data set [21] it was “Non-toxic”; in data set [22], “Non-toxic”. For the same molecule, the Activity entry in data set [23] and in data set [24] was “Non-toxic” each time. Also, the 2aPTT in data set [5] was determined as 0.14 µM. Moreover, the bioavailability – broadly, the share of a dose that reaches the circulation, judged against a reference dose that is usually intravenous – in data set [6] came out at 63.7%; in [13] it was 92%. In [7], the Cmax (as a rule, the highest concentration seen after dosing) stood at 530 ng/mL. Further, the Tmax (commonly the time from dosing to the highest level) in data set [8] amounted to 0.5 h. The half-life (as a rule, how long it takes for the measured level to halve) in [9] was 2 h. Also, the AUC(0-inf) (as a rule, the area under the concentration-time curve extrapolated to infinity) is 1530 ng·h/mL in [10] and 1320 ng·h/mL in data set [11]. In [12], the Vd was 1.7 L/kg.
